# Screens from PubChem.
# A selection: hits, their analogues and other compounds. The true share with any hit is near 4.1%.
# RGS4 block: human RGS4 inhibition; P49798; HEK293 M3R/RGS4 inducible, Fluo-4 calcium flux; hits give high values; triggered by carbachol at its EC20; B-score at 10 µM; hit rate 0.45% among 310,000; AID 463165;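 active means B-score, a plate-corrected calcium signal, over three deviations above library mean, with baseline fluorescence within five deviations of library mean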;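 further: RGS4 expression induced by doxycycline in cells with stable M3 receptor; B-score is computed from the integrated fluorescence ratio over baseline after carbachol; higher B-score means a larger calcium signal and so more RGS4 inhibition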
# MrgX1 allo act: allosterically activates human MrgX1 receptor signaling; MrgX1-HEK293, Fluo-4 calcium flux, FDSS; hits give high values; AID 588675; hit rate 0.63% among 310,000; B-score at 10 µM;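 active means plate-corrected calcium response at least 3 library SD above typical, normal starting fluorescence, not activating the receptor alone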;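 further: compound read alongside a low EC10 to EC30 dose of BAM8-22 agonist; peak minus trough fluorescence over baseline measured at the second addition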
# MrgX1 ag: agonists of human MrgX1 receptor; Q96LB2; MrgX1-HEK293 cells, Fluo-4 calcium fluorescence, agonist mode; hits give high values; B-score at 10 µM; hit rate 0.44% among 310,000;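 active means calcium response B-score plate-corrected fluorescence ratio at least 3 library SD, with starting fluorescence B-score inside 5 SD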
#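 Test system: HEK293 cells stably expressing human MrgX1 receptor; amount: 15,000 cells per well; doses: compound delivered in addition one of three; times: overnight plating before 1 h dye loading; detection: Fluo-4 NW calcium-flux fluorescence, kinetic read; read-out basis: B-scored fluorescence response ratio; controls: positive and negative controls per plate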
# RGS4 act: RGS4 potentiation or activation; AID 463111; hit rate 0.92% among 310,000; HEK293 M3R/inducible RGS4, carbachol calcium flux Fluo4; hits give low values; B-score at 10 µM;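 active means B-score of the integrated calcium signal more than 4 SD below the library mean, with starting fluorescence not abnormally high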;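 further: negative B-score means reduced calcium response which marks RGS4 activation or potentiation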
#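 System: HEK293 FlpIn-TREx cells, stable M3R, doxycycline-inducible RGS4. Timing: overnight RGS4 induction, 30 min dye load 37 °C, 20 min compound RT. Also added: carbachol, ECmax concentration. Measured by: Fluo4 fluorescence kinetic imaging of calcium. Evaluation: integrated calcium ratio converted to B score.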
# MrgX1 antagonist: human MrgX1 receptor antagonism, primary screen | Q96LB2 | MRGX1-HEK293 calcium flux, Fluo-4, BAM8-22 antagonism; hits give low values | B-score at 10 µM | hit rate 1.3% among 310,000;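 active means calcium-response B-score plate-corrected more than 3 library SD below zero, starting fluorescence within 5 deviations, no agonist response on first addition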;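 further: peak minus trough fluorescence over baseline after final BAM8-22 challenge near maximal dose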
# Kir21 inh: inhibitors of mouse Kir2.1 inward-rectifier potassium channel | P35561 | HEK293-Kir2.1, FluxOR thallium flux fluorescence; hits give low values | B-score at 10 µM | hit rate 0.85% among 310,000;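 active means fluorescence ratio B-score at or below minus 3 SD of library scores, with starting-brightness B-score within 2 SD, cut at about -4.2 in these data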;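 further: channel flux triggered by added potassium and thallium sulfate stimulus; B-score of peak minus minimum fluorescence over baseline after thallium stimulus; more negative B-score means stronger Kir2.1 block with less thallium influx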
# Target sequence (P35561 whole entry, looked up): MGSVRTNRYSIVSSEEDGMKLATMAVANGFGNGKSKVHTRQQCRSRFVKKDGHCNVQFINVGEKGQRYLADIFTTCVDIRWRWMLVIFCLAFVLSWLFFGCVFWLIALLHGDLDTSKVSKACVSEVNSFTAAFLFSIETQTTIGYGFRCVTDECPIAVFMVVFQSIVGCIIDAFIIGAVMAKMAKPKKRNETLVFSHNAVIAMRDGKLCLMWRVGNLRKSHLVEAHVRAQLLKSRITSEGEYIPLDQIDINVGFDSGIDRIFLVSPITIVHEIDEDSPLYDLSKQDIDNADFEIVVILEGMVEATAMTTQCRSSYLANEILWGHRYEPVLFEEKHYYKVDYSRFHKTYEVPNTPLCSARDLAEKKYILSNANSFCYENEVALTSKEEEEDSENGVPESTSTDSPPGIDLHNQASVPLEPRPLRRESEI
# An asterisk follows results filed as active; i = inactive; . = no result given.
SMILES,RGS4 block,MrgX1 allo act,MrgX1 ag,RGS4 act,MrgX1 antagonist,Kir21 inh
CN(c1ncc(C(F)(F)F)cc1Cl)N1C(=O)c2cccc(N)c2C1=O,i,i,i,i,i,0.01
CC(=O)c1ccc(NC(=O)c2ccc(C)c(S(=O)(=O)N3CCOCC3)c2)cc1,i,i,i,i,i,2
O=C1C2C3C=CC(CO)(O3)C2C(=O)N1c1ccccc1-c1ccccc1 (centres undefined),.,i,34*,.,i,.
Cc1ccc2cc3cc(C(=O)N4CCCCC4C)oc3nc2c1 (centres undefined),i,i,i,i,i,-0.01
CCOc1ccc(S(=O)(=O)N2CCC(C(=O)N3CCN(c4ccccc4F)CC3)CC2)cc1C,i,i,i,-7.2*,i,-0.28
O=C(NCCc1ccccc1)c1ccc2nc(-c3ccco3)c(-c3ccco3)nc2c1,i,i,i,i,-7.9*,0
CCCOc1ccc(CSC(=N)N)cc1C(=O)OC,i,i,i,i,i,-0.41
NC(=NCCCCCCN=C(N)/N=C(\N)Nc1ccc(Cl)cc1)/N=C(\N)Nc1ccc(Cl)cc1,i,i,i,i,-5.7*,-0.15
CCOC(=O)c1cc(-c2ccc(F)cc2)n(CCC(=O)NC2CCN(Cc3ccccc3)CC2)c1C,i,i,i,i,i,-4.6*
CCOc1cc(CNCCO)cc(Br)c1OCc1ccc(Cl)cc1Cl,i,i,i,-7.7*,i,-13*
O=C(c1cccc(OC2CCN(Cc3cc(F)cc(F)c3)CC2)c1)N1CCCC1,i,i,i,i,i,-1.4
COCCNCCCCOc1ccccc1-c1ccccc1,i,i,i,i,-5.2*,-6.3*
CCCOC(=O)c1c(NC(=O)/C=C/c2cnn(C)c2C)sc(C(=O)OCC)c1C,i,i,i,i,-4.6*,1.9
COc1ccc(C2NC(=O)NC(O)(C(F)(F)F)C2C(=O)c2ccccc2)cc1OC (centres undefined),i,i,i,i,i,-1.4
CCCCn1c(SCC(N)=O)nc2ccc(N3CCOCC3)cc2c1=O,i,i,i,i,i,0.24
Cc1ccc(C2C(C#N)=C(N)Oc3cc(N)ccc32)cc1 (centres undefined),i,i,i,i,i,0.67
O=C(Oc1ccc(/C=N/O)cc1)c1ccccc1Cl,i,16*,i,i,i,-1.7
COc1ccc(CN(CC(=O)NCc2ccccc2)C(=O)CCC(=O)Nc2nccs2)cc1,i,12*,i,i,i,-0.26
C/C(=N\NC(=O)COc1ccc(C)cc1Br)c1cc([N+](=O)[O-])cs1,i,i,i,i,i,-0.03
CCN1C(=O)/C(=C\N(C)C)S/C1=N\S(=O)(=O)c1ccccc1,i,10*,i,i,i,0.01
O=C(Nc1ccc(Cl)cc1)[C@@H]1[C@@H]2C(=O)N(c3ccc(Cl)cc3Cl)C(=O)[C@@H]2[C@H]2C=CC=NN21,i,i,i,i,-5.1*,0.74
COc1cccc(NC(=O)CN2C(=O)NC3(CCCC3)C2=O)c1,i,i,i,i,i,-1.2
CC1CCC(C(C)C)C(OC(=O)COC(=O)c2cccn2C)C1 (centres undefined),i,i,i,i,i,-1
CCOc1ccc(C(=O)CCC(=O)Nc2ncccc2O)cc1,i,i,i,i,i,-0.57
O=C(/C=C/c1ccccc1)NNc1ccc(Cl)cc1,i,i,i,i,i,0.93
CCCCN(C)S(=O)(=O)c1ccc(C(=O)Nc2nnc(-c3cccs3)o2)cc1,i,i,31*,i,i,1.3
CN(C)/C=C1/C(=O)N(c2ccc([N+](=O)[O-])cc2)N=C1c1ccccc1,i,i,35*,i,i,-0.39
CCN(C(=O)c1ccnn1C)c1ccccc1,i,i,i,i,i,-0.09
